Screening data: PubChem, several laboratories
Rows were chosen to be rich in hits. Some 2.1% of all compounds tested hit in one or more screens of this group.
Ba/F3 V617F tox: reduced viability of JAK2V617F-dependent Ba/F3 cells, primary screen, JAK2V617F inhibitor project, cell-based, Ba/F3 EpoR-JAK2V617F, luminescence | inhibition, % at 5.6 µM | ATP luminescence | hit rate 1.1% among 220,000;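 active = inhibition above the campaign mean plus 3 SD over all tested compounds, cut at about 24% in these data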;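 also: cytokine-independent growth of Ba/F3 cells driven by EpoR plus mutant JAK2; 0% = DMSO-treated cells and 100% = JAK inhibitor I control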
BaF3 parental: parental Ba/F3 cell viability inhibition, counter-screen for JAK2V617F inhibitor project, murine pro-B, CellTiter-Glo luminescence; CellTiter-Glo ATP luminescence; inhibition, % at 5.6 µM; hit rate 1.1% among 220,000;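 active = inhibition above a per-campaign cutoff, the mean inhibition of all tested compounds plus 3 SD, cut at about 27% in these data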;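 also: 0% = DMSO wells and 100% = JAK Inhibitor I control wells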
bCat nuc transl: modulators of beta-catenin nuclear translocation, primary screen, imaging, HeLa cells, immunofluorescence, high-content; nuclear translocation activity, % at 5 µM; hit rate 0.3% among 190,000;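 active = nuclear translocation activity above 50% at 5 µM, with a well cell count of 50 or more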;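 also: per-cell ratio of nuclear to cytoplasmic median beta-catenin stain intensity; plate controls were DMSO negative control for no effect and GSK-3 inhibitor IX positive control for full effect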
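Test system: HeLa cells, endogenous beta-catenin; Compound: single 5 µM dose plus 0.02–20 µM confirmation series; Times: compound exposure 24 h at 37°C; Signal: fluorescence imaging of beta-catenin antibody stain plus DAPI; Read-out: % activation, nuclear-to-cytoplasmic median beta-catenin signal ratio per cell.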
MT stabilizer: microtubule stabilizers in HeLa cells, primary screen, imaging, high-content imaging | AID 2205, 2009 | HeLa tubulin immunostaining HCS, 24 h; share of cells brighter than vehicle mean+2SD | % tubulin-high responders, % at 10 µM | hit rate 0.83% among 200,000;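 active = plate Z-score above 3 for both tubulin-high and condensed-nucleus cell shares, with cell loss under 80%, at 10 µM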;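 also: anti alpha tubulin signal scored within the nucleus-defined area of each cell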
IEC-6 tox-1: cytotoxicity in IEC-6 intestinal epithelial cells, primary screen, cytotoxicity control for KLF5 inhibitor project, cell-based, luminescence | IEC-6 cytotoxicity, luminescence viability | inhibition, % at 5 µM | hit rate 0.78% among 290,000 | AID 1825, 2009;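 also: 0% = plate median of test compound wells and 100% = cytotoxic reference compound wells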
KLF5 inh: KLF5 expression inhibitors, primary screen, DLD-1 cells, luminescence; DLD-1 KLF5 promoter-luciferase reporter; inhibition, % at 5 µM; AID 1700, 2009; hit rate 0.23% among 290,000;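 active = inhibition above a per-plate limit of that plate's mean compound inhibition plus 3 SD, cut at about 60% in these data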;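 also: 0% = DMSO wells and 100% = LY294002 at 200 µM; higher means less KLF5 promoter-driven luciferase light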
BaF3 parental 2: parental Ba/F3 cell viability inhibition, counter-screen for JAK2V617F inhibitor project, murine pro-B, CellTiter-Glo luminescence; shares compounds with Ba/F3 V617F tox; cells kept alive by added IL-3; inhibition, % at 5.6 µM; hit rate 31% among 580;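 active = cell growth inhibition above the hit limit set in the earlier mutant JAK2 cell screen, cut at about 27% in these data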;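 also: plate controls were DMSO-treated cells for no effect and JAK Inhibitor I control wells for full effect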
JAK2V617F conf: viability loss in Ba/F3 EpoR-JAK2V617F cells, confirmation, JAK2V617F inhibitor project, cell-based, luminescence, triplicate; shares compounds with Ba/F3 V617F tox; CellTiter-Glo luminescence; inhibition, % at 5.6 µM; hit rate 66% among 580; AID 1521, 2009;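 active = mean inhibition above the hit cutoff derived in the earlier primary screen, cut at about 25% in these data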;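 also: 0% = DMSO-treated cells and 100% = JAK inhibitor I control wells; higher means lower luminescence from reduced cell ATP and viability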
KLF5 confirm: KLF5 expression inhibitors, confirmation, DLD-1 cells, luminescence; hit rate 79% among 610; DLD-1 KLF5 promoter firefly luciferase reporter; shares compounds with KLF5 inh; inhibition, % at 4 µM; AID 1834, 2009;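 active = inhibition above a set limit taken from the earlier primary screen, cut at about 63% in these data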;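 also: 0% = DMSO wells and 100% = LY294002 at 200 µM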
IEC-6 tox-2: cytotoxicity in rat IEC-6 cells, cytotoxicity control for KLF5 inhibitor project, cell-based, luminescence, triplicate; IEC-6 rat intestinal cells, viability luminescence; shares compounds with KLF5 inh; inhibition, % at 4 µM; hit rate 56% among 610; AID 1905, 2009; in the data active = inhibition above about 23%;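 also: cells exposed to compounds for 48 hours before viability read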
IEC-6 tox confirm: cytotoxic compounds in IEC-6 epithelial cells, confirmation, cytotoxicity control, cell-based, luminescence. hit rate 63% among 1,900. AID 1907, 2009. IEC-6 rat intestinal epithelial viability. inhibition, % at 5 µM. shares compounds with IEC-6 tox-1;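 also: 0% = vehicle and 100% = reference cytotoxic drug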
Numbers without * were called inactive. Rule as the data show it, unless noted: active = inhibition above about 22%; inactive = the rest.

OC1/C(=C/c2ccccc2C(F)(F)F)N2CCC1CC2 (configuration not stated) was read as Ba/F3 V617F tox -2, BaF3 parental 1, bCat nuc transl -2, MT stabilizer 2, IEC-6 tox-1 -2 and KLF5 inh 2.
`CCC(C(=O)N1C[C@H]2C[C@@H](C1)c1cccc(=O)n1C2)c1ccccc1` (some centres not stated) gave IEC-6 tox-1 6 and KLF5 inh -17.
`O=C(Nc1cccc(Cl)c1)c1c(O)c2c(n(Cc3ccccc3)c1=O)CCCC2` gave Ba/F3 V617F tox -4, BaF3 parental -1, bCat nuc transl -3, MT stabilizer 4, IEC-6 tox-1 -1 and KLF5 inh -8.
C/C=C(\C)C(=O)N[C@@H](c1ccccc1)[C@@H](O)C(=O)O[C@H]1C[C@@]2(O)[C@@H](OC(=O)c3ccccc3)C3[C@](C)(C(=O)[C@H](OC(C)=O)C(=C1C)C2(C)C)[C@H](O)C[C@H]1OC[C@@]31OC(C)=O (some centres not stated) was read as IEC-6 tox-1 88*, KLF5 inh 64*, KLF5 confirm 86*, IEC-6 tox-2 71* and IEC-6 tox confirm 79*.
`COc1cc2c(cc1OC)[C@@H]1C(=O)c3ccc4c(c3O[C@@H]1CO2)C[C@H](C(C)C)O4` gave Ba/F3 V617F tox 71*, BaF3 parental 65*, bCat nuc transl 16, IEC-6 tox-1 35*, KLF5 inh 28 and IEC-6 tox confirm 25*.
For CC1=CC(=C2C(=O)NC(=O)NC2=O)C=C(C(F)(F)F)N1Cc1ccccc1 the results were Ba/F3 V617F tox 3, BaF3 parental 5, bCat nuc transl 2, MT stabilizer 32, IEC-6 tox-1 2 and KLF5 inh 3.
For C[C@]12CCC3C(CCC4=CC(O)CC[C@@]43/C=N/O)C1(O)CCC2C1=CC(=O)OC1 (some centres not stated) the results were IEC-6 tox-1 1, KLF5 inh 91*, KLF5 confirm 104* and IEC-6 tox-2 -10.
Screening COc1cc(C)c(CNCCc2c[nH]c3ccccc23)cc1C returned IEC-6 tox-1 24*, KLF5 inh -4 and IEC-6 tox confirm 0.
For CC(=O)O[C@@]12CO[C@@H]1C[C@H](O)[C@@]1(C)C(=O)[C@H](O)C3=C(C)[C@@H](O)C[C@@](O)([C@@H](OC(=O)c4ccccc4)C12)C3(C)C (some centres not stated) the results were IEC-6 tox-1 6 and KLF5 inh -9.
`Cc1nn(Cc2ccc(Cl)cc2Cl)c(Cl)c1C(=O)NC1CCCc2ccccc21` (configuration not stated) gave Ba/F3 V617F tox -3, BaF3 parental 0, bCat nuc transl 2, MT stabilizer 4, IEC-6 tox-1 -4 and KLF5 inh -14.
Screening C=CCn1c(O)c(/C(CC)=N/NC(=S)Nc2ccccc2)c(=O)[nH]c1=O returned Ba/F3 V617F tox -5, BaF3 parental 2, bCat nuc transl 0, IEC-6 tox-1 0 and KLF5 inh -87.
N#CC(C#N)=C(N)c1cccnc1 was read as Ba/F3 V617F tox 34*, BaF3 parental 16, bCat nuc transl 0, MT stabilizer 1, IEC-6 tox-1 -8, KLF5 inh -38, BaF3 parental 2 -4 and JAK2V617F conf -2.
`CC[C@@]1(O)C(=O)OCc2c1cc1n(c2=O)Cc2cc3c(NC(=O)CN)cccc3nc2-1` gave Ba/F3 V617F tox 94*, BaF3 parental 79*, bCat nuc transl -2, IEC-6 tox-1 41*, KLF5 inh 20 and IEC-6 tox confirm 26*.
`C/C=C(\C)C(=O)N[C@@H](c1ccccc1)[C@@H](O)C(=O)O[C@H]1C[C@@]2(O)[C@@H](OC(=O)c3ccccc3)C3[C@](C)(C(=O)[C@H](O)C(=C1C)C2(C)C)[C@@H](O)C[C@H]1OC[C@@]31OC(C)=O` (some centres not stated) gave IEC-6 tox-1 89*, KLF5 inh 50 and IEC-6 tox confirm 70*.
For CN(C)c1ccc(/C=C/c2cc[n+](C)c3ccccc23)cc1 the results were Ba/F3 V617F tox 101*, BaF3 parental 82*, bCat nuc transl 9, MT stabilizer 10, IEC-6 tox-1 28*, KLF5 inh 32 and IEC-6 tox confirm 21.
`CCOP(=O)(OCC)c1cc(C)c(O)c(C(C)(C)C)c1` gave Ba/F3 V617F tox -1, BaF3 parental -3, bCat nuc transl 1, IEC-6 tox-1 3 and KLF5 inh -9.
`CC[C@@]1(O)C(=O)OCc2c1cc1n(c2=O)Cc2cc3ccccc3nc2-1` gave Ba/F3 V617F tox 98*, BaF3 parental 93*, bCat nuc transl -1, IEC-6 tox-1 97*, KLF5 inh 62*, KLF5 confirm 94*, IEC-6 tox-2 75* and IEC-6 tox confirm 72*.
CCCC(=O)c1c(O)[nH]c(=O)[nH]c1=O was read as Ba/F3 V617F tox 0, BaF3 parental -1, bCat nuc transl -2, MT stabilizer 1, IEC-6 tox-1 3 and KLF5 inh 1.
For N#Cc1c(/N=C/c2ccc(O)cc2O)sc2c1C1CCN2CC1 the results were Ba/F3 V617F tox -1, BaF3 parental 3, bCat nuc transl 1, MT stabilizer 2, IEC-6 tox-1 2 and KLF5 inh -13.
CCOc1ccc(N2C(=O)/C(=C/c3ccco3)C(=O)NC2=S)cc1 was read as IEC-6 tox-1 0 and KLF5 inh -25.
